Assay results from ChEMBL document CHEMBL1124458, “Electrophilic derivatives of purines as irreversible inhibitors of A1 adenosine receptors” (J Med Chem, 1989).

What was measured:
[1] = target: T1, Adenosine receptor A1 (Rattus norvegicus, UniProt P25099); test: Affinity for adenosine A1 receptor using [3H]N6-(phenylisopropyl)adenosine (R)-[3H]-PIA as a radioligand in rat brain.; assay type: tissue-based
T1 sequence (P25099 whole entry): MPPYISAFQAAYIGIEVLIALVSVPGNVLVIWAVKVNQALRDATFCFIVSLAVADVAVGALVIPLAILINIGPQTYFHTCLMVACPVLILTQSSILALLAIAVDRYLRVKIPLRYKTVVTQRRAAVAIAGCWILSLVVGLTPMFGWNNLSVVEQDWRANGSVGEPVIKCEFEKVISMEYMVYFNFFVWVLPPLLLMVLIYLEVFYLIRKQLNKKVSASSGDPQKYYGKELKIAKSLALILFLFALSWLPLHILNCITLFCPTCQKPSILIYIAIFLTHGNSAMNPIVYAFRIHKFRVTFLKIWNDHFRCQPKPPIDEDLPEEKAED

[2] = target: T2, Adenosine receptor A1 (Rattus norvegicus) (UniProt P25099); test: Inhibition of [125I]-APNEA binding to adenosine A1 receptor of rat brain at 50 nM
T2 sequence (whole entry): T1 sequence (P25099 whole entry)
Method in brief: (§1)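 Adenosine deaminase-treated rat cerebral cortex membranes were exposed to the ligand for 45 min at 37 °C. They were washed three times, held in buffer with 10⁻⁴ M IBMX for 18 h at 25 °C, washed and re-treated with deaminase. Residual sites were measured by 125I-APNEA saturation (0.1–2.5 nM) against untreated membranes carried through the same procedure.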

[3] = target: T3, Adenosine receptor A1 (Bos taurus, UniProt P28190); test: Affinity for Adenosine A1 receptor using [N6-[(3-[125I]-iodo-4-aminophenyl)ethyl]adenosine in calf brain; assay type: tissue-based
T3 sequence (P28190 whole entry): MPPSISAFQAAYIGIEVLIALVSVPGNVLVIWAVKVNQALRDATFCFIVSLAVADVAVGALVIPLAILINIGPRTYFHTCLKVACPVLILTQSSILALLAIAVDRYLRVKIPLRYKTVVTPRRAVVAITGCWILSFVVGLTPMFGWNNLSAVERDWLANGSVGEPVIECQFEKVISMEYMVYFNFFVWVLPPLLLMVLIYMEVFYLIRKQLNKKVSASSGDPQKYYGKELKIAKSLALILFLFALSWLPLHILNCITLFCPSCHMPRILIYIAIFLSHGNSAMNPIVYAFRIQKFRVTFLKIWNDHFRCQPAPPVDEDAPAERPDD
Method in brief: (§2)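 Bovine cerebral cortex membranes were pretreated with adenosine deaminase (0.5 unit/mL, 20 min, 37 °C). Membranes (40 µg) were incubated with 125I-APNEA and competitor for 1 h at 37 °C. Separation was by dilution in cold Tris-HCl/MgCl2/EDTA buffer, pH 8.26, with 0.02% Chaps, then glass-filter filtration and gamma counting. Nonspecific binding was defined with 10⁻⁵ M (R)-PIA.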

[4] = target: T3, Adenosine receptor A1; test: Affinity for Adenosine A1 receptor using [125I]APNEA in calf brain.; method in brief: as §2
[5] = target: T2, Adenosine receptor A1 (Rattus norvegicus); test: Percentage inhibition of [125I]APNEA binding to adenosine A1 receptor from rat brain after 45 min incubation at 500 nM; method in brief: as §1
[6] = target: T1, Adenosine receptor A1; test: Affinity for adenosine A1 receptor using [3H]-N6 -(phenylisopropyl)-adenosine (R)-[3H]-PIA in rat brain.; assay type: tissue-based
Method in brief: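 Rat cerebral cortex membranes were incubated with 1 nM (R)-[3H]PIA and a range of competitor concentrations. Each point was run in triplicate, in at least three separate experiments.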

[7] = target: Adenosine A2 receptor (Rattus norvegicus, UniProt P29276+P30543); test: Inhibition of [3H]N-ethyladenosine-5'-uronamide binding to Adenosine A2 receptor of rat striatal membrane
[8] = target: Adenosine receptors; A1 & A2 (Rattus norvegicus) (UniProt P29276+P25099+P30543); test: Selectivity ratio between Ki for adenosine A2 and A1 receptors; assay type: protein assay

O=C(Cc1ccc(NC(=O)Cc2ccc(Nc3ncnc4c3ncn4C3O[C@H](CO)[C@@H](O)[C@H]3O)cc2)cc1)NCCNC(=S)Nc1ccccc1F (some centres undefined)
Ki [1]: 6.75 nM

O=C(Cc1ccc(Nc2ncnc3c2ncn3C2O[C@H](CO)[C@@H](O)[C@H]2O)cc1)ON1C(=O)CCC1=O (some centres undefined)
inhibition [2]: 21%
Ki [1]: 8.37 nM

CCCn1c(=O)c2nc(-c3ccc(OCC(=O)ON4C(=O)CCC4=O)cc3)[nH]c2n(CCC)c1=O
inhibition [2]: 10%

CCCn1c(=O)c2[nH]c(-c3ccc(OCC(=O)NCCNC(=S)Nc4ccc(C#N)cc4)cc3)nc2n(CCC)c1=O
Ki [1]: 16.6 nM

O=C(Cc1ccc(NC(=O)Cc2ccc(Nc3ncnc4c3ncn4C3O[C@H](CO)[C@@H](O)[C@H]3O)cc2)cc1)NCCNC(=S)Nc1ccc(N=C=S)cc1 (some centres undefined)
Ki [1]: 0.469 nM

CCCn1c(=O)c2[nH]c(-c3ccc(OCC(=O)NCCNC(=O)Cc4ccc(NC(=S)Nc5ccc(N=C=S)cc5)cc4)cc3)nc2n(CCC)c1=O
Ki [1]: 25 nM

CCCn1c(=O)c2[nH]c(-c3ccc(OCC(=O)NCCN)cc3)nc2n(CCC)c1=O [XANTHINE AMINE CONGENER]
Ki [3]: 0.3 nM

O=C(Cc1ccc(NC(=O)Cc2ccc(Nc3ncnc4c3ncn4C3O[C@H](CO)[C@@H](O)[C@H]3O)cc2)cc1)NCC/N=C(\S)Nc1ccc(F)cc1 (some centres undefined)
Ki [1]: 8.71 nM

CCCn1c(=O)c2nc(-c3ccc(OCC(=O)NCCN=C(S)Nc4ccc(OC)cc4)cc3)[nH]c2n(CCC)c1=O
Ki [1]: 33.2 nM

CCCn1c(=O)c2nc(-c3ccc(OCC(=O)NCCNC(=O)CBr)cc3)[nH]c2n(CCC)c1=O
inhibition [2]: 16%

CCCn1c(=O)c2nc(-c3ccc(OCC(=O)NCCNC(=O)CCCCC(C)=O)cc3)[nH]c2n(CCC)c1=O
Ki [4]: 6.2 nM
inhibition [5]: 0%

O=C(Cc1ccc(NC(=O)Cc2ccc(Nc3ncnc4c3ncn4C3O[C@H](CO)[C@@H](O)[C@H]3O)cc2)cc1)NCC/N=C(\S)Nc1c(F)c(F)c(F)c(F)c1F (some centres undefined)
Ki [6]: 1.64 nM

CCCn1c(=O)c2nc(-c3ccc(OCC(=O)NCCNC(=O)CCC(=O)ON4C(=O)CCC4=O)cc3)[nH]c2n(CCC)c1=O
inhibition [5]: 0%

O=C(Cc1ccc(NC(=O)Cc2ccc(Nc3ncnc4c3ncn4C3O[C@H](CO)[C@@H](O)[C@H]3O)cc2)cc1)NCCNC(=S)Nc1ccc(Br)cc1 (some centres undefined)
Ki [1]: 1.19 nM

CCCn1c(=O)c2[nH]c(-c3ccc(OCC(=O)NCCNC(=O)CNC(=O)CCCN4C(=O)C=CC4=O)cc3)nc2n(CCC)c1=O
Ki [6]: 23.2 nM

CCCn1c(=O)c2nc(-c3ccc(OCC(=O)NCCN=C(S)Nc4ccc(F)cc4)cc3)[nH]c2n(CCC)c1=O
Ki [1]: 15.5 nM

O=C(Cc1ccc(Nc2ncnc3c2ncn3C2O[C@H](CO)[C@@H](O)[C@H]2O)cc1)Nc1ccc(CC(=O)ON2C(=O)CCC2=O)cc1 (some centres undefined)
inhibition [2]: 44%
Ki [1]: 9.6 nM

N#Cc1ccc(N/C(S)=N/CCNC(=O)Cc2ccc(NC(=O)Cc3ccc(Nc4ncnc5c4ncn5C4O[C@H](CO)[C@@H](O)[C@H]4O)cc3)cc2)cc1 (some centres undefined)
Ki [6]: 2.66 nM

CCCn1c(=O)c2nc(-c3ccc(OCC(=O)NCCN=C(S)Nc4ccc(S(=O)(=O)[O-])cc4)cc3)[nH]c2n(CCC)c1=O.[Na+]
Ki [7]: 1450 nM
Ratio [8]: 3.95
Ki [1]: 367 nM
